CHOP UPR activ – activators of apoptotic arm of unfolded protein response (CHOP); CHO-CHOP luciferase reporter, UPR activation, luminescence; percent of tunicamycin response over DMSO baseline; activation, % at 10 µM; 330,000 tested, 0.34% active; AID 449763;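 active = at 10 µM dose, activation of 40% or more, normalized to positive control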;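 also: 100% = tunicamycin at 10 µg/mL and 0% = DMSO alone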
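System: CHO CHOP reporter cells. Amount: 500 cells per well. Buffer or medium: F12 medium, 10% FBS. Compound dosing: one dose, 10 µM in 0.5% DMSO. Incubation: 6 h compound exposure at 37 °C after overnight seeding. Technique: Steady-Glo luciferase luminescence. Benchmarks: tunicamycin and DMSO controls.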
XBP1 UPR activ – adaptive UPR (XBP1) activation. CHO-XBP1 luciferase reporter, IRE1-XBP1 UPR activation, luminescence; percent of tunicamycin response, DMSO as zero. activation, % at 20 µM. 330,000 tested, 0.33% active;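 active = versus positive control, 20 µM dose yields 30% or more activation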;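 also: 100% = tunicamycin at 10 µg/mL and 0% = DMSO only wells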
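Test system: CHO-XBP1 luciferase reporter cells | Buffer or medium: Serum-containing F12 medium, 10% FBS | Schedule: 6 h compound exposure at 37 °C, 5% CO2 | Detection: Steady-Glo luciferase glow luminescence, 10 min after reagent addition | Read-out basis: Activation, % of tunicamycin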
CHOP inh – CHOP inhibition in unfolded protein response; CHO-K1 CHOP-promoter luciferase, tunicamycin-induced, 15-18 h; inhibition, % at 10 µM; 220,000 tested, 3.8% active; AID 2732;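 active = compounds that reduced the stress-induced luciferase reporter signal by more than about 70% of percent inhibition, limit read from the data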;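 also: 0% = tunicamycin plus vehicle and 100% = wells without tunicamycin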
L major viab – Leishmania major promastigote growth inhibition | Leishmania major promastigotes, resazurin fluorescence viability | AID 1063 | inhibition, % at 10 µM | 200,000 tested, 9% active; in the data active = inhibition above about 50%;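 also: promastigotes grown with compound for 44 hours at 28 °C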
T cruzi inh – T. cruzi replication inhibition. T. cruzi beta-gal in NIH3T3, luminescence, 90 h. inhibition, % (concentration not given with the values). 300,000 tested, 1.4% active;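 active = mean inhibition across valid replicates above about 55%, limit read from the data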;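 also: signal also drops with host cell toxicity which is not excluded here; 0% = plate median of DMSO wells and 100% = zero luminescence signal; higher percent means less beta-gal luminescence so fewer parasites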
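System: NIH/3T3 fibroblasts plus reporter T. cruzi. Medium: DMEM plus 2% FBS. Probe or stimulus: 5000 reporter trypomastigotes per well. Compound: single 50 nL compound addition per well in DMSO. Incubation: co-culture of at least 90 h after 3 h attachment. Detection: GalScreen β-gal luminescence, detergent lysis, 60 min. Evaluation: parasite load inhibition, %.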
Dynein cargo inh – blocks dynein driven cargo transport along microtubules; 3617.4 mouse cells, GR-EGFP nuclear translocation imaging; test concentration mostly 20 µM; stimulated with dexamethasone, 1 µM; active compounds read low; 220,000 tested, 0.47% active; AID 1381; z-score, hits read low;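 active = plate z-score of nuclear minus cytoplasmic receptor signal below a set negative limit, without overly bright fluorescence or cell loss, cut at about -3.5 in these data, passing the limit was not always enough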;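 also: z-score of nuclear minus cytoplasmic ring GR-EGFP intensity difference per well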
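medium = tetracycline-free induction medium containing charcoal-stripped FBS | also added = 1.0 µM final dexamethasone stimulus | schedule = 48 h induction, 1 h compound, 30 min dex at 37 °C | technique = fixed, Hoechst-stained cells imaged at 10x for EGFP | measure = GR-EGFP nuclear translocation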
* marks the source's active call; other numbers are inactive results; u = inconclusive; x = not tested or not shown. This excerpt belongs to a sample that is enriched for hits.

SMILES | CHOP UPR activ | XBP1 UPR activ | CHOP inh | L major viab | T cruzi inh | Dynein cargo inh
CC(=O)c1ccc(OCC(C)C)c(CN2CCCCC2)c1 | -1.0 | -4.5 | -29.3 | 85.7* | 9.5 | -0.172
COc1ccc([C@@H]2CC(=O)c3c(O)cc(O)cc3O2)cc1O | 4.0 | -0.9 | x | x | x | x
CSCc1cc(N2CCCC2)nc(-c2ccccc2)n1 | 0.4 | -2.5 | -15.8 | 68.3* | 14.9 | 0.242
Cc1ccc(C)c(C(=O)CN2C3=NCCCN3c3ccccc32)c1 | -1.3 | -2.1 | 5.7 | 77.9* | 36.4 | 1.21
CCN1CCN(Cc2ccc(NC(=O)c3cc(NC(=O)C(=O)c4c[nH]c5ccccc45)cc(OC)c3)cc2C(F)(F)F)CC1 | 7.0 | 8.9 | 49.2 | x | u | -0.0615
Brc1ccc(Nc2nc3ccccc3n3nnnc23)cc1 | 2.5 | 1.7 | -14.2 | -3.2 | -3.7 | -0.0235
CN(C)CC/C=C1\c2cc(Cl)ccc2Sc2cc(F)c(F)cc21 | 2.3 | 2.9 | x | x | 20.9 | x
CNS(=O)(=O)c1cn(CC(=O)N(C)Cc2ccccc2)cc1S(=O)(=O)NC | -0.2 | 13.8 | x | x | -7.8 | x
Cn1ccnc1COc1ccc(/C=N/O)cc1 | 1.7 | 1.0 | x | x | -3.4 | x
Cc1ccc(OCCCCN2CCCCC2)c(C)c1 | 1.6 | -4.7 | x | x | 28.7 | x
Cc1ccc(CSc2nc3ccccc3c(=O)n2Cc2ccco2)cc1 | 1.1 | -3.5 | 3.6 | 61.6* | 23.5 | -0.735
CC(C)C1C2CCC(C2)C1N (stereo not drawn) | x | x | -11.9 | x | x | x
Cc1cccc(NC(=O)CC23CC4CC(C2)CC(n2nnc(C)n2)(C4)C3)c1 | 0.8 | -1.0 | 9.8 | 54.8* | 15.6 | -0.608
COc1ccc(NC(=O)c2ccco2)cc1NC(=O)c1ccco1 | 1.0 | 2.1 | 8.3 | 5.3 | -0.8 | -0.513
Cc1ccccc1-n1c(SCC(=O)N/N=C/c2c(C)nn(-c3ccccc3)c2C)nc2ccccc2c1=O | -1.1 | 15.5 | 33.7 | 10.9 | 56.4* | 0.846
CCCOc1ccc(C(=O)C(c2ccccc2)N2CCOCC2)cc1 (stereo not drawn) | -2.6 | -2.0 | -13.2 | -1.4 | 1.4 | 0.4
Cc1ccsc1/C=N/Nc1cccc(C(=O)O)c1 | -9.7 | -9.3 | 89.0* | -6.6 | -10.0 | -0.293
CCOC(=O)c1ccc(NC(=O)c2ccco2)cc1 | 8.9 | -4.6 | x | x | -4.7 | x
CN(C)C1(CNC(=O)C2CCN(S(=O)(=O)c3cccc(C(F)(F)F)c3)CC2)CCCCC1 | 2.7 | -1.8 | x | x | 25.9 | x
CCN(CC)C(=O)c1sc(NC(=O)Cc2ccc(OC)cc2)c(C#N)c1C | -3.6 | 4.5 | 19.1 | 84.6* | 5.3 | 0.293
O=[N+]([O-])c1ccc(-[n+]2ccc3ccccc3c2)c([N+](=O)[O-])c1 | -4.9 | -7.1 | x | x | 70.6* | x
COc1ccc2c(c1)c1ncn(CCN3CCCCC3)c(=O)c1n2C | -2.7 | -2.3 | 42.9 | 38.8 | 2.0 | -0.0972
O=C(Nc1cccc(S(=O)(=O)c2cccc(NC(=O)c3ccco3)c2)c1)c1ccco1 | -0.1 | -2.4 | 13.2 | x | 55.0* | -0.746
CCOC(=O)Cc1ccc(NC(=O)c2ccc(C(C)(C)C)cc2)cc1 | -0.9 | -3.3 | 85.5* | 3.3 | 20.7 | -0.669
CCOc1cc(C)c(C(C)C)cc1S(=O)(=O)n1ccc(C)n1 | 0.7 | -1.1 | 77.3* | 12.7 | 6.1 | -1.26
CCN(CC)CCNc1nc2c(c(=O)[nH]c(=O)n2C)n1CC(O)COc1ccc(Cl)cc1Cl (stereo not drawn) | -1.1 | -3.5 | 37.5 | 91.6* | -4.4 | 0.664
CN=CC1=C(O)c2ccccc2C1=O | -0.6 | -1.8 | 15.2 | -3.5 | -7.1 | 0.355
COc1cc(Br)cc(CN2CCN(C/C=C/c3ccccc3)CC2)c1O | -0.3 | -0.7 | 11.7 | 88.1* | 28.0 | -0.495

Source: PubChem (several laboratories)
